pKi: −log10 of the molar value.
Columns and labels:
[1] = Octanol-water partition coefficient, log P of the compound by HPLC analysis; format: physicochemical
Outline: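 log P was estimated from HPLC retention, with column dead time measured using unretained formamide.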

DMS-273 = test: Growth inhibition of human DMS273 cells after 48 hrs by sulforhodamine B assay; format: functional; conditions: DMS-273, 48 h
Outline: (§1)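 Yamori 39-line human cancer panel, NCI method with modifications. Cells plated in RPMI 1640 plus 5% FBS, attached overnight, then exposed 48 h to compound at 10^-8, 10^-7, 10^-6, 10^-5 and 10^-4 M. Sulforhodamine B staining read at 525 nm; % growth = 100[(T−T0)/(C−T0)] from duplicate-point averages, with T0 the time-zero absorbance. GI50 is the concentration giving 50.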

NCI-H460 = test: Growth inhibition of human NCI-H460 cells after 48 hrs by sulforhodamine B assay; format: functional; conditions: NCI-H460, 48 h; outline: as §1
SNB-75 = test: Growth inhibition of human SNB75 cells after 48 hrs by sulforhodamine B assay; format: functional; conditions: SNB-75, 48 h; outline: as §1
[2] = Growth inhibition of human HBC5 cells after 48 hrs by sulforhodamine B assay; format: functional; conditions: HBC5, 48 h; outline: as §1
[3] = biological target: T1, Protein kinase C delta type (Homo sapiens, UniProt Q05655); test: Inhibition of [3H]PDBu binding to PKCdelta-C1A domain peptide (unknown origin)
T1 sequence (Q05655 whole entry, the tested form may be a part): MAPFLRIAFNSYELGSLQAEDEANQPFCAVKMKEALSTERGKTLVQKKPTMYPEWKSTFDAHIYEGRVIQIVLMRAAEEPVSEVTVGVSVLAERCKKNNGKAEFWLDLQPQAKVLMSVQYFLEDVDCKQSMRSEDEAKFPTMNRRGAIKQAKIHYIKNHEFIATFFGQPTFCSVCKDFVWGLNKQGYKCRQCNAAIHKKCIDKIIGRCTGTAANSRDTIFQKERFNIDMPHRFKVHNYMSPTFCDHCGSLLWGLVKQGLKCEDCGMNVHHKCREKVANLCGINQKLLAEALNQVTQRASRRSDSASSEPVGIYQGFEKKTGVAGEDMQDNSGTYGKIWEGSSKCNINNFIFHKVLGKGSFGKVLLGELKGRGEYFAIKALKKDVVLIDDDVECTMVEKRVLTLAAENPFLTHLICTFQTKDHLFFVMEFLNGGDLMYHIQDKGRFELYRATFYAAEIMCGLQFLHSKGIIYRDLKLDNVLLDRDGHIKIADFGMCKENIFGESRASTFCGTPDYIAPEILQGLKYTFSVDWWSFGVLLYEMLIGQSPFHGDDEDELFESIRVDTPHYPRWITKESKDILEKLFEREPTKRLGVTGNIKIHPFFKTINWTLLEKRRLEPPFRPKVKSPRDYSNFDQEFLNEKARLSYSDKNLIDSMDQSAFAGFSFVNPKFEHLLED
Outline: (§2)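 Competitive [3H]PDBu binding used 14 or 40 nM PKCδ C1 peptide and 20 nM [3H]PDBu (19.6 Ci/mmol), in 50 mM Tris-maleate (pH 7.4 at 4 °C) with 50 µg/mL phosphatidylserine, 3 mg/mL bovine γ-globulin and varied inhibitor concentrations. IC50 was taken as 50% inhibition of specific binding. Ki was derived by the Sharkey–Blumberg method.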

[4] = Cytotoxicity against human Raji cells assessed as cell viability at 10^-6 M; format: cell-based; conditions: read-out: Activity
[5] = Cytotoxicity against human Raji cells assessed as cell viability at 10^-7 M; format: cell-based; conditions: read-out: Activity
Human gammaherpesvirus 4 [6] = test: Induction of EBV-early antigen expressed in human Raji cells at 10^-6 M after 48 hrs by immunofluorescence assay relative to control; format: organism-based; conditions: human gammaherpesvirus 4, raji, 1 µM
Outline: (§3)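 Raji B-lymphoblastoid cells (5 × 10^5/mL) in RPMI 1640 with 10% FBS, with 4 mM sodium n-butyrate as synergist and test compound at 10^-7 or 10^-6 M (final DMSO 0.4%). Incubated 48 h at 37 °C under 5% CO2. Smears were stained by indirect immunofluorescence using NPC patient serum and FITC anti-human IgG. At least 500 cells counted; % EA-positive recorded; n = 3, SEM.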

Human gammaherpesvirus 4 [7] = test: Induction of EBV-early antigen expressed in human Raji cells at 10^-7 M after 48 hrs by immunofluorescence assay relative to control; format: organism-based; conditions: human gammaherpesvirus 4, raji, 0.1 µM; outline: as §3
PC-3 = test: Growth inhibition of human PC3 cells after 48 hrs by sulforhodamine B assay; format: functional; conditions: PC-3, 48 h; outline: as §1
DU-145 = test: Growth inhibition of human DU145 cells after 48 hrs by sulforhodamine B assay; format: functional; conditions: DU-145, 48 h; outline: as §1
MKN-74 = test: Growth inhibition of human MKN74 cells after 48 hrs by sulforhodamine B assay; format: functional; conditions: MKN-74, 48 h; outline: as §1
MKN-28 = test: Growth inhibition of human MKN28 cells after 48 hrs by sulforhodamine B assay; format: functional; conditions: MKN-28, 48 h; outline: as §1
MKN-45 = test: Growth inhibition of human MKN45 cells after 48 hrs by sulforhodamine B assay; format: functional; conditions: MKN-45, 48 h; outline: as §1
MKN-7 = test: Growth inhibition of human MKN7 cells after 48 hrs by sulforhodamine B assay; format: functional; conditions: MKN-7, 48 h; outline: as §1
St-4 = test: Growth inhibition of human St-4 cells after 48 hrs by sulforhodamine B assay; format: functional; conditions: St-4, 48 h; outline: as §1
[8] = Growth inhibition of human MKN1 cells after 48 hrs by sulforhodamine B assay; format: functional; conditions: MKN-1, 48 h; outline: as §1
[9] = Growth inhibition of human RXF631L cells after 48 hrs by sulforhodamine B assay; format: functional; conditions: RXF 631, 48 h; outline: as §1
ACHN = test: Growth inhibition of human ACHN cells after 48 hrs by sulforhodamine B assay; format: functional; outline: as §1
OVCAR-8 = test: Growth inhibition of human OVCAR8 cells after 48 hrs by sulforhodamine B assay; format: functional; conditions: OVCAR-8, 48 h; outline: as §1
SK-OV-3 = test: Growth inhibition of human SKOV3 cells after 48 hrs by sulforhodamine B assay; format: functional; conditions: SK-OV-3, 48 h; outline: as §1
OVCAR-5 = test: Growth inhibition of human OVCAR5 cells after 48 hrs by sulforhodamine B assay; format: functional; conditions: OVCAR-5, 48 h; outline: as §1
OVCAR-3 = test: Growth inhibition of human OVCAR3 cells after 48 hrs by sulforhodamine B assay; format: functional; conditions: OVCAR-3, 48 h; outline: as §1
OVCAR-4 = test: Growth inhibition of human OVCAR4 cells after 48 hrs by sulforhodamine B assay; format: functional; conditions: OVCAR-4, 48 h; outline: as §1
DMS-114 = test: Growth inhibition of human DMS114 cells after 48 hrs by sulforhodamine B assay; format: functional; conditions: DMS-114, 48 h; outline: as §1
LOX IMVI = test: Growth inhibition of human LOXIMVI cells after 48 hrs by sulforhodamine B assay; format: functional; outline: as §1
A549 = test: Growth inhibition of human A549 cells after 48 hrs by sulforhodamine B assay; format: functional; conditions: A549, 48 h; outline: as §1
NCI-H226 = test: Growth inhibition of human NCI-H226 cells after 48 hrs by sulforhodamine B assay; format: functional; conditions: NCI-H226, 48 h; outline: as §1
NCI-H522 = test: Growth inhibition of human NCI-H522 cells after 48 hrs by sulforhodamine B assay; format: functional; conditions: NCI-H522, 48 h; outline: as §1
HCT-116 = test: Growth inhibition of human HCT116 cells after 48 hrs by sulforhodamine B assay; format: functional; conditions: HCT-116, 48 h; outline: as §1
NCI-H23 = test: Growth inhibition of human NCI-H23 cells after 48 hrs by sulforhodamine B assay; format: functional; conditions: NCI-H23, 48 h; outline: as §1
HCT-15 = test: Growth inhibition of human HCT15 cells after 48 hrs by sulforhodamine B assay; format: functional; conditions: HCT-15, 48 h; outline: as §1
KM12 = test: Growth inhibition of human KM12 cells after 48 hrs by sulforhodamine B assay; format: functional; conditions: KM12, 48 h; outline: as §1
HT-29 = test: Growth inhibition of human HT-29 cells after 48 hrs by sulforhodamine B assay; format: functional; conditions: HT-29, 48 h; outline: as §1
SNB-78 = test: Growth inhibition of human SNB78 cells after 48 hrs by sulforhodamine B assay; format: functional; conditions: SNB-78, 48 h; outline: as §1
[10] = Growth inhibition of human HCC2998 cells after 48 hrs by sulforhodamine B assay; format: functional; conditions: HCC 2998, 48 h; outline: as §1
SF-539 = test: Growth inhibition of human SF539 cells after 48 hrs by sulforhodamine B assay; format: functional; conditions: SF-539, 48 h; outline: as §1
SF-295 = test: Growth inhibition of human SF295 cells after 48 hrs by sulforhodamine B assay; format: functional; conditions: SF-295, 48 h; outline: as §1
U-251 = test: Growth inhibition of human U251 cells after 48 hrs by sulforhodamine B assay; format: functional; conditions: U-251, 48 h; outline: as §1
SF-268 = test: Growth inhibition of human SF268 cells after 48 hrs by sulforhodamine B assay; format: functional; conditions: SF-268, 48 h; outline: as §1
MCF7 = test: Growth inhibition of human MCF7 cells after 48 hrs by sulforhodamine B assay; format: functional; conditions: MCF7, 48 h; outline: as §1
MDA-MB-231 = test: Growth inhibition of human MDA-MB-231 cells after 48 hrs by sulforhodamine B assay; format: functional; conditions: MDA-MB-231, 48 h; outline: as §1
[11] = Growth inhibition of human BSY1 cells after 48 hrs by sulforhodamine B assay; format: functional; conditions: BSY-1, 48 h; outline: as §1
[12] = Growth inhibition of human HBC4 cells after 48 hrs by sulforhodamine B assay; format: functional; conditions: HBC4, 48 h; outline: as §1
[13] = biological target: T1, Protein kinase C delta type; test: Inhibition of [3H]PDBu binding to PKCdelta-C1B domain peptide (unknown origin); outline: as §2

SMILES: CC1(C)CC[C@@H]2CC(=O)O[C@@H](CO)CC(=O)O[C@@H]3C[C@@H](CCCCc4ccccc4)O[C@@]1(C3)O2
- logP [1]: 4.8

SMILES: CC1(C)CC[C@@H]2CC(=O)O[C@@H](CO)CC(=O)O[C@@H]3C[C@@H](CCCCc4cccc(O)c4)O[C@@]1(C3)O2
- GI50 (DMS-273): 12.6 µM
- GI50 (NCI-H460): 2.51 µM
- GI50 (SNB-75): 15.8 µM
- GI50 [2]: 17.4 µM

SMILES: C[C@H]1[C@@H]2C[C@@]3(O[C@H](CCC3(C)C)CC(=O)O[C@@H](CO)CC(=O)O2)O[C@@H]1CCCCc1cccc(O)c1
- pKi [3]: 7.66

SMILES: CC(=O)Nc1ccc(CCCC[C@@H]2C[C@@H]3C[C@@]4(O[C@H](CCC4(C)C)CC(=O)O[C@@H](CO)CC(=O)O3)O2)cc1O
- viability at 1 µM [4]: 60%
- viability at 0.1 µM [5]: 60%
- Activity (Human gammaherpesvirus 4 [6]): 2.4%
- Activity (Human gammaherpesvirus 4 [7]): 2.4%
- GI50 (PC-3): 20.9 µM
- GI50 (DU-145): 29.5 µM
- GI50 (MKN-74): 33.1 µM
- GI50 (MKN-28): 2.57 µM
- GI50 (MKN-45): 28.8 µM
- GI50 (MKN-7): 30.2 µM
- GI50 (St-4): 2.14 µM
- GI50 [8]: 34.7 µM
- GI50 [9]: 28.8 µM
- GI50 (ACHN): 26.3 µM
- GI50 (OVCAR-8): 44.7 µM
- GI50 (SK-OV-3): 34.7 µM
- GI50 (OVCAR-5): 20.4 µM
- GI50 (OVCAR-3): 23.4 µM
- GI50 (OVCAR-4): 37.2 µM
- GI50 (DMS-114): 20.9 µM
- GI50 (LOX IMVI): 12.9 µM
- GI50 (A549): 15.1 µM
- GI50 (DMS-273): 0.933 µM
- GI50 (NCI-H460): 20.4 µM
- GI50 (NCI-H226): 26.9 µM
- GI50 (NCI-H522): 25.7 µM
- GI50 (HCT-116): 31.6 µM
- GI50 (NCI-H23): 33.9 µM
- GI50 (HCT-15): 33.9 µM
- GI50 (KM12): 31.6 µM
- GI50 (HT-29): 19.5 µM
- GI50 (SNB-78): 51.3 µM
- GI50 [10]: 13.8 µM
- GI50 (SF-539): 30.2 µM
- GI50 (SNB-75): 41.7 µM
- GI50 (SF-295): 13.2 µM
- GI50 (U-251): 26.9 µM
- GI50 (SF-268): 43.7 µM
- GI50 (MCF7): 40.7 µM
- GI50 (MDA-MB-231): 16.6 µM
- GI50 [11]: 26.3 µM
- GI50 [2]: 46.8 µM
- GI50 [12]: 2.45 µM
- logP [1]: 2.7
- pKi [3]: 6.54
- pKi [13]: 7.44
